Reference: ChEMBL document CHEMBL3286132, “Syntheses, characterization and evaluation of novel 2,6-diarylpiperidin-4-ones as potential analgesic-antipyretic agents” (Eur J Med Chem, 2014)

Key:
[1] = Partition co-efficient, log P of the compound in ocatanol-water by shake flask method; format: physicochemical; conditions: octanol/water
Method in brief: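 Shake-flask method: 2 mg dissolved in 50 ml water plus 50 ml octanol, shaken 30 min and left 24 h to equilibrate. Phases were separated, and octanol-phase concentration was taken from absorbance against a standard curve. Log P was calculated from that concentration.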

[2] = Hydrolysis of the compound in simulated intestinal fluid at 10 mg after 120 mins by spectrophotometry; format: ADME; conditions: read-out: Drug degradation
Method in brief: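 Samples shaken on an orbital shaker at 37 ± 2 °C in simulated intestinal fluid. Aliquots were drawn at 0, 15, 30, 45, 60, 75, 90, 105 and 120 min, then diluted, filtered and read spectrophotometrically at each compound's λmax. % hydrolysed = (A0 − A120)/A0 × 100.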

Mus musculus [3] = assay: Analgesic activity in albino mouse assessed as inhibition of acetic acid-induced writhing at 60 mg/kg, po administered 1 hr prior challenge relative to control; format: functional
Method in brief: (§1)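 Male albino mice (25-30 g), fasted 20-24 h, groups of 5. Dosed orally as suspension in 0.5% sodium CMC; vehicle controls. 1 h later, 1% acetic acid in normal saline (10 ml/kg) given ip. Starting 5 min after injection, writhes counted over 30 min. Percent inhibition calculated from group mean writhes versus control.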

Mus musculus [4] = assay: Neurotoxicity in po dosed albino mouse assessed as alteration of motor activity […] by rotarod test; format: toxicity, organism-based; conditions: in vivo
Rattus norvegicus [5] = assay: Antipyretic activity in Wistar rat assessed as reduction in Brewer's yeast-induced hyperthermia measured as rectal temperature at 60 mg/kg, po administered 18 hrs post challenge measured after 1 hr post dose (reference value: 39.300 +/- 0.071 degC); format: functional
Method in brief: (§2)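 Male Wistar rats (200-300 g), fasted, groups of 5. Fever induced by sc 15% brewer's yeast in normal saline (10 ml/kg). Rectal temperature taken with a digital thermometer inserted about 7 mm. After 18 h, rats at 38 °C or above were used. Dosed orally as suspension in 0.5% CMC; vehicle controls. Temperature then read at set times after dosing. Values are means of five.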

Rattus norvegicus [6] = assay: Antipyretic activity in Wistar rat assessed as reduction in Brewer's yeast-induced hyperthermia measured as rectal temperature at 60 mg/kg, po administered 18 hrs post challenge measured after 3 hrs post dose (reference value: 39.400 +/- 0.071 degC); format: functional; method in brief: as §2
Rattus norvegicus [7] = assay: Antipyretic activity in Wistar rat assessed as reduction in Brewer's yeast-induced hyperthermia measured as rectal temperature at 60 mg/kg, po administered 18 hrs post challenge measured after 2 hrs post dose (reference value: 39.320 +/- 0.102 degC); format: functional; method in brief: as §2
Rattus norvegicus [8] = assay: Antipyretic activity in Wistar rat assessed as reduction in Brewer's yeast-induced hyperthermia measured as rectal temperature at 150 mg/kg, po administered 18 hrs post challenge measured after 1 hr post dose (reference value: 39.300 +/- 0.071 degC); format: functional; method in brief: as §2
Rattus norvegicus [9] = assay: Antipyretic activity in Wistar rat assessed as reduction in Brewer's yeast-induced hyperthermia measured as rectal temperature at 150 mg/kg, po administered 18 hrs post challenge measured after 2 hrs post dose (reference value: 39.320 +/- 0.102 degC); format: functional; method in brief: as §2
Rattus norvegicus [10] = assay: Antipyretic activity in Wistar rat assessed as reduction in Brewer's yeast-induced hyperthermia measured as rectal temperature at 150 mg/kg, po administered 18 hrs post challenge measured after 3 hrs post dose (reference value: 39.400 +/- 0.071 degC); format: functional; method in brief: as §2
Mus musculus [11] = assay: Neurotoxicity in albino mouse assessed as alteration of motor activity at 2 mg/kg, po measured after 60 mins for 60 secs by rotarod test; format: toxicity, organism-based; set-up: dose 2 mg/kg, route oral; conditions: in vivo
Method in brief: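 Male albino mice on a 1 in. knurled wooden rod rotating at 6–10 rpm. Testing began 60 min after oral dosing. Neurological toxicity was defined as failure to stay on the rod for 1 min or more.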

Mus musculus [12] = assay: Analgesic activity in albino mouse assessed as inhibition of acetic acid-induced writhing at 10 mg/kg, po administered 1 hr prior challenge relative to control; format: functional; method in brief: as §1

SMILES: CC1C(=O)CC(c2ccc(Cl)cc2)N(C(=O)CCl)C1c1ccc(N(C)C)cc1 (stereo not given)
- logP [1]: 1.24
- degraded at 2 h [2]: 76.8%
- inhibition in vivo at 60 mg/kg (Mus musculus [3]): 17.8%
- Activity (Mus musculus [4]): Non-toxic
- T (Rattus norvegicus [5]): 39 °C
- T (Rattus norvegicus [6]): 37.86 °C
- T (Rattus norvegicus [7]): 38.56 °C

SMILES: CC1C(=O)CC(c2ccc(Cl)cc2)N(C(=O)CN2CCN(C)CC2)C1c1ccc(N(C)C)cc1 (stereo not given)
- logP [1]: 1.35
- degraded at 2 h [2]: 77.6%
- inhibition in vivo at 60 mg/kg (Mus musculus [3]): 28.1%
- Activity (Mus musculus [4]): Non-toxic
- T (Rattus norvegicus [5]): 38.9 °C
- T (Rattus norvegicus [6]): 37.52 °C
- T (Rattus norvegicus [7]): 38.14 °C

SMILES: CC1C(=O)CC(c2ccc(F)cc2)N(C(=O)CCl)C1c1ccc(Cl)cc1 (stereo not given)
- logP [1]: 1.72
- degraded at 2 h [2]: 1.17%
- inhibition in vivo at 60 mg/kg (Mus musculus [3]): 57.6%
- Activity (Mus musculus [4]): Non-toxic
- T (Rattus norvegicus [5]): 38.14 °C
- T (Rattus norvegicus [6]): 37.16 °C
- T (Rattus norvegicus [7]): 37.54 °C

SMILES: CC1C(=O)CC(c2ccc(F)cc2)N(C(=O)CN2CCN(C)CC2)C1c1ccc(Cl)cc1 (stereo not given)
- logP [1]: 2.09
- degraded at 2 h [2]: 4.49%
- inhibition in vivo at 60 mg/kg (Mus musculus [3]): 65.5%
- Activity (Mus musculus [4]): Non-toxic
- T (Rattus norvegicus [5]): 37.9 °C
- T (Rattus norvegicus [6]): 37.18 °C
- T (Rattus norvegicus [7]): 37.16 °C

SMILES: COc1ccc(C2C(C)C(=O)CC(c3ccc(F)cc3)N2C(=O)CCl)cc1 (stereo not given)
- logP [1]: 1.42
- degraded at 2 h [2]: 2.01%
- inhibition in vivo at 60 mg/kg (Mus musculus [3]): 51.2%
- Activity (Mus musculus [4]): Non-toxic
- T (Rattus norvegicus [5]): 38.58 °C
- T (Rattus norvegicus [6]): 37.2 °C
- T (Rattus norvegicus [7]): 37.9 °C

SMILES: COc1ccc(C2C(C)C(=O)CC(c3ccc(F)cc3)N2C(=O)CN2CCN(C)CC2)cc1 (stereo not given)
- logP [1]: 1.53
- degraded at 2 h [2]: 2.51%
- inhibition in vivo at 60 mg/kg (Mus musculus [3]): 55.2%
- Activity (Mus musculus [4]): Non-toxic
- T (Rattus norvegicus [5]): 38.18 °C
- T (Rattus norvegicus [6]): 37.1 °C
- T (Rattus norvegicus [7]): 37.44 °C

SMILES: CC1C(=O)CC(c2ccc(Cl)cc2)N(C(=O)CCl)C1c1ccc(O)cc1 (stereo not given)
- logP [1]: 1.05
- degraded at 2 h [2]: 42.7%
- inhibition in vivo at 60 mg/kg (Mus musculus [3]): 39.7%
- Activity (Mus musculus [4]): Non-toxic
- T (Rattus norvegicus [5]): 38.92 °C
- T (Rattus norvegicus [6]): 37.14 °C
- T (Rattus norvegicus [7]): 38.5 °C

SMILES: COc1ccc(C2C(C)C(=O)CC(c3ccc(Cl)cc3)N2C(=O)CCl)cc1 (stereo not given)
- logP [1]: 1.29
- degraded at 2 h [2]: 2.68%
- inhibition in vivo at 60 mg/kg (Mus musculus [3]): 44.1%
- Activity (Mus musculus [4]): Non-toxic
- T (Rattus norvegicus [5]): 38.76 °C
- T (Rattus norvegicus [6]): 37.2 °C
- T (Rattus norvegicus [7]): 38.36 °C

SMILES: COc1ccc(C2C(C)C(=O)CC(c3ccc(Cl)cc3)N2C(=O)CN2CCN(C)CC2)cc1 (stereo not given)
- logP [1]: 1.48
- degraded at 2 h [2]: 18.8%
- inhibition in vivo at 60 mg/kg (Mus musculus [3]): 53%
- Activity (Mus musculus [4]): Non-toxic
- T (Rattus norvegicus [5]): 38.52 °C
- T (Rattus norvegicus [6]): 37.28 °C
- T (Rattus norvegicus [7]): 37.68 °C

SMILES: CC1C(=O)CC(c2ccc(F)cc2)N(C(=O)CCl)C1c1ccc(O)cc1 (stereo not given)
- logP [1]: 1.14
- degraded at 2 h [2]: 43.2%
- inhibition in vivo at 60 mg/kg (Mus musculus [3]): 51.2%
- Activity (Mus musculus [4]): Non-toxic
- T (Rattus norvegicus [5]): 38.72 °C
- T (Rattus norvegicus [6]): 37.16 °C
- T (Rattus norvegicus [7]): 38.3 °C

SMILES: CC(=O)Nc1ccc(O)cc1 [ACETAMINOPHEN]
- T (Rattus norvegicus [8]): 37.88 °C
- T (Rattus norvegicus [9]): 37.14 °C
- T (Rattus norvegicus [10]): 37.1 °C

SMILES: CN1C(=O)CN=C(c2ccccc2)c2cc(Cl)ccc21 [DIAZEPAM]
- Activity (Mus musculus [11]): Toxic

SMILES: O=C(O)Cc1ccccc1Nc1c(Cl)cccc1Cl [DICLOFENAC SODIUM]
- inhibition in vivo at 10 mg/kg (Mus musculus [12]): 56.5%
